In PMC6839450 (ACS chemical biology, 2015):

What was measured:
Experiment in all cases: Cell viability
Details in all cases: Ac-peptide, up to 20 μM, 24 h, CellTiter-Glo
wild-type MEFs = format: cell-based, mouse
How it was run: (§1)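 Cells in OptiMEM with penicillin/streptomycin: MEFs (wild-type or Bax−/−Bak−/−) at 2.5 × 10^3 per well, adhered overnight and washed; OCI-AML3 at 1 × 10^4 per well. Serial dilutions of peptide from a 10 mM DMSO stock, or vehicle, were applied for 2 h at 37 °C serum-free, then FBS was added to 10%. CellTiter-Glo luminescence was read 24 h post-treatment.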

OCI-AML3 cells = format: cell-based
How it was run: as §1

Bax−/−Bak−/− (DKO) MEFs = format: cell-based, mouse
How it was run: as §1

BIM BH3_2: unmodified BIM BH3 domain peptide, amino acids 145–164; N-terminal cap depends on the assay
no effect: Effect on viability of wild-type MEFs (in words) (wild-type MEFs) | Effect on viability of OCI-AML3 cells (in words) (OCI-AML3 cells) | Effect on viability of Bax−/−Bak−/− (DKO) MEFs (in words) (Bax−/−Bak−/− (DKO) MEFs)
